Data set [1] in a line: cells. To be noted: Orthoebolavirus, Mayinga, HEK-293T. Type of data set: cell-based, Ebolavirus, HEK293T.
Data set [2] can be described thus: cells. It is filed as cell-based, HEK293T. To be noted: Vesicular stomatitis virus, HEK-293T.
A short description of data set [3]: Cytotoxicity against human HEK293T cells incubated for 48 hrs by MTT assay. To be noted: HEK293T cells. Type of data set: cell-based, HEK-293T. The essentials:
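HEK293T cells at 10⁵ cells/ml were added to two-fold compound dilutions in 10% DMEM and incubated 48 h at 37 °C, 5% CO2. MTT (5 mg/ml stock in PBS, 1/10 volume) was added for 2 h, and formazan was dissolved in DMSO before reading optical density. Each concentration was run in triplicate. CC50 was the concentration giving 50% cell death, or halving OD versus control.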
On the technique in general: Tetrazolium assays rely on reduction of a dye to a coloured formazan, in cell work by metabolically active cells.

The nature of a further data set: in vitro. To be noted: human, HEK293T cells.

For the compound `CC1CCN(CCCC(=O)N[C@@H]2C[C@H]3CC[C@]2(C)C3(C)C)CC1`, the half-maximal inhibitory concentration (IC50) turned out to be 3.4 µM in “cells [1]” and 142 µM in the data set “cells [2]”. The compound also had a CC50 at 48 h in data set [3] of 142 µM. Besides, the selectivity ratio in the data set “in vitro” turned out to be 41.
Consider `CC1CCN(CC(=O)O[C@H]2C[C@@H]3CC[C@@]2(C)C3(C)C)CC1`, for which, in “cells [1]”, it took 4.4 µM to reach half-maximal inhibition (IC50). This compound came in with a CC50 at 48 h in data set [3] of 34.1 µM. For the same compound, in the data set “in vitro”, the selectivity ratio was found to be 8.
With `CN[C@H]1CC[C@@H](c2ccc(Cl)c(Cl)c2)c2ccccc21` [SERTRALINE], half-maximal cytotoxicity in data set [3] (CC50 at 48 h) was put at 408 µM.
Turning to `CC1(C)[C@H]2CC[C@]1(C)[C@H](OC(=O)CCN1CCN(Cc3ccccc3)CC1)C2`, the IC50 in the data set “cells [1]” turned out to be 0.3 µM; in the data set “cells [2]”, 27 µM. The compound further showed a cytotoxic concentration (CC50) at 48 h in data set [3] of 39 µM. Also, in the data set “in vitro”, the selectivity ratio turned out to be 150.
In the same order, the values of `CC1CCN(CCCCC(=O)O[C@@H]2C[C@@H]3CC[C@@]2(C)C3(C)C)CC1` are 0.2 µM, 83.5 µM, 73 µM and 408.
On the same counts, the results for `CCN1CCN(CCCC(=O)N[C@@H]2C[C@H]3CC[C@]2(C)C3(C)C)CC1` are 2.1 µM, 268 µM, 268 µM and 129.
Regarding `CN1CCN(CCCC(=O)N[C@@H]2C[C@H]3CC[C@]2(C)C3(C)C)CC1`, the half-inhibitory concentration (IC50) came to 2.5 µM in “cells [1]” and 475 µM in the data set “cells [2]”. The same compound showed a CC50 at 48 h in data set [3] of 475 µM. The selectivity ratio in “in vitro” is 191.
For the compound `CCN1CCN(CC(=O)O[C@@H]2C[C@@H]3CC[C@@]2(C)C3(C)C)CC1`, the 50% inhibitory concentration (IC50) amounted to 1.6 µM in “cells [1]” and 264 µM in “cells [2]”. Further, the midpoint of cytotoxicity in data set [3], the CC50 at 48 h, lay at 130 µM. Further, the selectivity ratio in “in vitro” was found to be 80.
Take `CCOC(=O)N1CCN(CC(=O)O[C@@H]2C[C@@H]3CC[C@@]2(C)C3(C)C)CC1`: the concentration for half-maximal inhibition (IC50) in “cells [1]” worked out at 19.9 µM; in the data set “cells [2]” it was 113 µM. In data set [3], this compound displayed a CC50 at 48 h of 227 µM. The selectivity ratio in the data set “in vitro” was 11.
In the same order, the values of `CC1(C)[C@H]2CC[C@]1(C)[C@H](OC(=O)CN1CCCCC1)C2` are 15.7 µM, 122 µM, 141 µM and 9.
As to `CC1CCN(CC(=O)O[C@@H]2C[C@H]3CC[C@]2(C)C3(C)C)CC1`, the 50% inhibitory concentration (IC50) in “cells [1]” stood at 3.1 µM. Also, the midpoint of cytotoxicity in data set [3], the CC50 at 48 h, lay at 34.1 µM. Further, the selectivity ratio in “in vitro” turned out to be 11.
Regarding `CN(C)CC(=O)O[C@@H]1C[C@@H]2CC[C@@]1(C)C2(C)C`, the figures for the half-inhibitory concentration (IC50) in the data set “cells [1]” and in “cells [2]” were 251 µM and 523 µM, respectively. Moreover, in data set [3], the CC50 at 48 h came to 389 µM. Further, in “in vitro”, the selectivity ratio was determined as 2.
In turn, `CC1(C)[C@@H]2CC[C@@]1(C)[C@H](OC(=O)CN1CCCCC1)C2` showed an IC50 in the data set “cells [1]” of 2.9 µM. The same compound displayed a 50% cytotoxic concentration (CC50) at 48 h in data set [3] of 80.5 µM. The selectivity ratio in “in vitro” was 28.
In the same order, the values of `CC1(C)[C@H]2CC[C@]1(C)[C@@H](OC(=O)CN1CCCCC1)C2` are 3.6 µM, 89.5 µM and 25.
In the case of `CCN1CCN(CCCC(=O)O[C@@H]2C[C@@H]3CC[C@@]2(C)C3(C)C)CC1`, the concentration for half-maximal inhibition (IC50) is 0.1 µM in the data set “cells [1]” and 165 µM in the data set “cells [2]”. Further, in data set [3], the midpoint of cytotoxicity, the CC50 at 48 h, lay at 131 µM. In the data set “in vitro”, the selectivity ratio worked out at 880.
On the same counts, the results for `CC1(C)[C@H]2CC[C@]1(C)[C@H](OC(=O)CN1CCN(CCN)CC1)C2` are 2.2 µM, 24.1 µM, 247 µM and 114.
As for `CN1CCN(CCCC(=O)O[C@@H]2C[C@@H]3CC[C@@]2(C)C3(C)C)CC1`, the half-inhibitory concentration (IC50) was 0.6 µM in the data set “cells [1]” and 97.3 µM in “cells [2]”. In data set [3], this compound returned a CC50 at 48 h of 99.2 µM.
On the same counts, the results for `CC1CCN(CCCC(=O)O[C@@H]2C[C@@H]3CC[C@@]2(C)C3(C)C)CC1` are 9.3 µM, 276 µM and 171 µM.
Compound `CC1(C)[C@H]2CC[C@]1(C)[C@H](OC(=O)CCCN1CCCCCC1)C2` registered a concentration for half-maximal inhibition (IC50) in “cells [1]” of 0.2 µM. Besides, in data set [3], half-maximal cytotoxicity (CC50 at 48 h) was put at 62.2 µM. Further, in “in vitro”, the selectivity ratio was determined as 250.
For `CCOC(=O)N1CCN(CCCC(=O)O[C@@H]2C[C@@H]3CC[C@@]2(C)C3(C)C)CC1`, the 50% inhibitory concentration (IC50) in “cells [1]” was 2.6 µM; in “cells [2]”, 49.1 µM. The same compound registered a CC50 at 48 h in data set [3] of 60.4 µM. Moreover, the selectivity ratio in “in vitro” turned out to be 23.
On the same counts, the results for `CCN1CCN(CCC(=O)N[C@@H]2C[C@H]3CC[C@]2(C)C3(C)C)CC1` are 0.6 µM, 565 µM, 565 µM and 908.
In the same order, the values of `CC1(C)[C@H]2CC[C@]1(C)[C@H](OC(=O)CCCN1CCN(Cc3ccccc3)CC1)C2` are 0.3 µM, 26 µM, 30.1 µM and 100.
In the case of `CC1(C)[C@H]2CC[C@]1(C)[C@H](OC(=O)CCN1CCN(CCO)CC1)C2`, the IC50 in “cells [1]” worked out at 1.8 µM; in the data set “cells [2]” it was 259 µM. In addition, in data set [3], the CC50 at 48 h was 272 µM. Also, in the data set “in vitro”, the selectivity ratio turned out to be 153.
In the same order, the values of `CN1CCN(CC(=O)N[C@@H]2C[C@H]3CC[C@]2(C)C3(C)C)CC1` are 13.3 µM, 853 µM, 853 µM and 64.
On the same counts, the results for `CCN(CC)CC(=O)O[C@@H]1C[C@@H]2CC[C@@]1(C)C2(C)C` are 5.6 µM, 561 µM, 344 µM and 61.
Regarding `CCN(CC)CCCC(=O)O[C@@H]1C[C@@H]2CC[C@@]1(C)C2(C)C`, the IC50 came to 0.3 µM in “cells [1]” and 195 µM in the data set “cells [2]”. The same compound gave a CC50 at 48 h in data set [3] of 166 µM. In addition, the selectivity ratio in “in vitro” turned out to be 490.
In the same order, the values of `CN1CCN(CC(=O)O[C@@H]2C[C@@H]3CC[C@@]2(C)C3(C)C)CC1` are 6.8 µM, 485 µM, 312 µM and 46.
Regarding `CCOC(=O)N1CCN(CCC(=O)O[C@@H]2C[C@@H]3CC[C@@]2(C)C3(C)C)CC1`, the IC50 in “cells [1]” came out at 28.3 µM. The compound also registered a CC50 at 48 h in data set [3] of 110 µM. Moreover, the selectivity ratio in “in vitro” was 4.
Take `CC1(C)[C@@H]2CC[C@@]1(C)[C@H](NC(=O)CCN1CCOCC1)C2`: the IC50 in the data set “cells [1]” stood at 22.1 µM; in “cells [2]” it was 312 µM. Further, the CC50 at 48 h in data set [3] worked out at 312 µM.
For `CN(C)CCC(=O)O[C@@H]1C[C@@H]2CC[C@@]1(C)C2(C)C`, 30 µM corresponded to half-maximal inhibition in the data set “cells [1]” (IC50). For the same compound, the midpoint of cytotoxicity in data set [3], the CC50 at 48 h, lay at 505 µM. For the same compound, the selectivity ratio in “in vitro” was 17.
On the same counts, the results for `CC1(C)[C@H]2CC[C@]1(C)[C@H](OC(=O)CN1CCCCCC1)C2` are 1 µM, 71.6 µM and 70.
For the compound `CC1CCN(CC(=O)N[C@@H]2C[C@H]3CC[C@]2(C)C3(C)C)CC1`, the results for the half-inhibitory concentration (IC50) in “cells [1]” and in “cells [2]” were 27 µM and 78 µM, respectively. Besides, half-maximal cytotoxicity in data set [3] (CC50 at 48 h) was put at 78 µM.
In turn, `CN(C)CCCC(=O)O[C@@H]1C[C@@H]2CC[C@@]1(C)C2(C)C` gave an IC50 in “cells [1]” of 1.5 µM. For the same compound, it took 101 µM to reach half-maximal cytotoxicity in data set [3] (CC50 at 48 h). For the same compound, the selectivity ratio in the data set “in vitro” was 67.

As a reminder, the IC50 is the point on the concentration scale where inhibition reaches its midpoint. A higher IC50 goes with a need for much substance. For orientation: CC50 means the concentration at which the toxic effect on the cells reaches its halfway point. Low values mean greater toxicity to the cells, high ones lower toxicity to the cells.

Source of the values: ChEMBL document CHEMBL4706564 (Eur J Med Chem, 2020).
